Data on 28 compounds can be found in ChEMBL document CHEMBL4699663, “Design, synthesis, and biological activity of novel semicarbazones as potent Ryanodine receptor1 inhibitors of Alzheimer's disease” (Bioorg Med Chem, 2021).

In brackets after ≈: the same amount, converted by molar mass. Activity calls are given as the source filed them. The calls are words filed in the database; no cut-off is given here.

One may read the inhibition as the change of the read-out against control, counted positive when it falls.

The species entered for series [1] is Homo sapiens. The experiment in a line: Inhibition of RYR-1 R614C mutant (unknown origin) expressed in cells assessed as inhibition of store overload-induced Ca2+ release at 0.1 uM after 3 mins by fura-2AM dye based microscopic analysis. The series is classed as cell-based.
The species named for series [2] is Homo sapiens. Description: Inhibition of RYR-1 R614C mutant (unknown origin) expressed in cells assessed as inhibition of store overload-induced Ca2+ release at 10 uM after 3 mins by fura-2AM dye based microscopic analysis. It counts as cell-based.
The target in series [3] is Acetylcholinesterase (Electrophorus electricus) (UniProt O42275). Description: Inhibition of electric eel AChE at 5 uM using acetylthiocholine iodide as substrate preincubated with enzyme for 30 mins followed by substrate addition and measured for 10 mins by Ellman's method relative to control. Conditions: time 40.0 min. A digest of the protocol:
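Electrophorus electricus AChE at 0.25 U/mL, with 60 µM DTNB in 0.05 M phosphate buffer pH 8, was incubated 30 min with the DMSO-dissolved inhibitor. The reaction was then started with 1.5 mM acetylthiocholine iodide and read at 412 nm for 10 min. Percent inhibition was taken from reaction rates versus control, from three experiments run in triplicate.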
On the technique in general: Ellman's reagent forms a yellow product with free thiols.

The species entered for series [4] is Homo sapiens. Description: Inhibition of RYR-1 R614C mutant (unknown origin) expressed in cells assessed as inhibition of store overload-induced Ca2+ release at 3 uM after 3 mins by fura-2AM dye based microscopic analysis. It counts as cell-based.
The species entered for series [5] is Homo sapiens. Description: Inhibition of RYR-1 R614C mutant (unknown origin) expressed in cells assessed as inhibition of store overload-induced Ca2+ release at 0.1 uM after 3 mins by fura-2AM dye based microscopic analysis relative to control. The series is classed as cell-based.
The species entered for series [6] is Homo sapiens. Description: Inhibition of RYR-1 R614C mutant (unknown origin) expressed in cells assessed as inhibition of store overload-induced Ca2+ release at 10 uM after 3 mins by fura-2AM dye based microscopic analysis relative to control. The series is classed as cell-based.
Series [7] is filed under the species Homo sapiens. Description: Inhibition of RYR-1 R614C mutant (unknown origin) expressed in cells assessed as inhibition of store overload-induced Ca2+ release after 3 mins by microscopic analysis. It counts as cell-based. Conditions: dose microM 0.1-10, time 3.0 min.
The species named for series [8] is Homo sapiens. Description: Inhibition of RYR-1 R614C mutant (unknown origin) expressed in cells assessed as inhibition of store overload-induced Ca2+ release at 3 uM after 3 mins by fura-2AM dye based microscopic analysis relative to control. The series is classed as cell-based.
Series [9] concerns Mus musculus. Description: Improvement in learning and spatial memory in SPF grade FAD mouse assessed as swimming time on target zone at 3.2 mg/kg, ip measured 24 hrs post trial training by probe test (reference value: 23.1 +/- 1.1 %). The series is classed as functional.
Series [10] has as its system Mus musculus. The experiment in a line: Cognitive enhancing effect in SPF grade FAD mouse assessed as reduction in mean escape latency time at 3.2 mg/kg, ip measured on day 2 by Morris water maze test (reference value: 36.72 sec). As to conditions: time 2 day. It counts as functional. In short, it runs like this:
(§1)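 Mixed-sex FAD mice, 5 months old at dosing, given 3.2 mg/kg intraperitoneally in DMSO (1.12 mg/ml) daily for 30 days; controls got the same volume of DMSO. Morris water maze training started after dosing. Mice entered the water facing the wall from four entry points in turn, and time to find and climb the platform was recorded. Data are mean ± SD, analysed by ANOVA.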

The nature of series [11]: Toxicity in SPF grade FAD mouse assessed as effect on body weight at 3.2 mg/kg, ip administered for 30 consecutive days. It counts as organism-based. Conditions: in vivo, 720 h, time 30 day. In short, it runs like this:
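Mixed-sex FAD mice, 5 months old, were given 3.2 mg/kg/day intraperitoneally in DMSO (1.12 mg/ml) for 30 consecutive days; controls received the same volume of DMSO. Body weight was measured daily during dosing and reported as mean ± SD (n = 7).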

The test system of series [12] is Mus musculus. Description: Cognitive enhancing effect in SPF grade FAD mouse assessed as reduction in mean escape latency time at 3.2 mg/kg, ip measured on day 4 by Morris water maze test (reference value: 31.99 sec). It counts as functional. As to conditions: time 4 day. A digest of the protocol:
as §1

Series [13] concerns Mus musculus. The experiment in a line: Cognitive enhancing effect in SPF grade FAD mouse assessed as reduction in mean escape latency time at 3.2 mg/kg, ip measured on day 3 by Morris water maze test (reference value: 35.59 sec). Conditions: time 3 day. The series is classed as functional. A digest of the protocol: as §1
A short description of series [14]: Kinetic aqueous solubility of the compound in PBS at pH 7.4 by turbidimetric analysis. The series is classed as physicochemical. As to conditions: read-out: Kinetic_solubility. A digest of the protocol:
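Turbidimetric kinetic solubility: DMSO stocks were diluted 100-fold into PBS pH 7.4, giving eight final concentrations (1.6–200 mM as printed). After 2 h incubation, absorbance was read at 540 nm. Wells above blank mean + 3 SD counted as turbid, and the highest clear concentration was taken as the solubility.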

Acetylcholinesterase (Electrophorus electricus), sequence (O42275 24-633 limits assumed): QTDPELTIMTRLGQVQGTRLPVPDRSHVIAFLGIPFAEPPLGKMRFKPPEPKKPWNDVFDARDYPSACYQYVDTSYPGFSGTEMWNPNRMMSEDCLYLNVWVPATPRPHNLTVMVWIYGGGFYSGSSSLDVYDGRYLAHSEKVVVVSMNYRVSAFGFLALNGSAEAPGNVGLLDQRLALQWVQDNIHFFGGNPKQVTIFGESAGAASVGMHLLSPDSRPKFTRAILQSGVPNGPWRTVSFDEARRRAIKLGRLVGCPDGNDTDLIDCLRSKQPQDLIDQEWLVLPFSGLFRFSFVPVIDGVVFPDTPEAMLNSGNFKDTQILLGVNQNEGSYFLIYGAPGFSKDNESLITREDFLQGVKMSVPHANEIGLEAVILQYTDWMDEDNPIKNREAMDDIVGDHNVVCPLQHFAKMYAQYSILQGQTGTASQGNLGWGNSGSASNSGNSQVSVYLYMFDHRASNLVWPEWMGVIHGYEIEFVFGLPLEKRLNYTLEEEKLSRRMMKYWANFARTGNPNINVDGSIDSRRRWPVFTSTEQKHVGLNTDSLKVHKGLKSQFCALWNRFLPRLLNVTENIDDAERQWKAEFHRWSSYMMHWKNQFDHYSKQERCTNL

In the case of `Cc1ccccc1NC(=O)N/N=C/c1ccc(-c2ccc([N+](=O)[O-])cc2)o1`, the inhibition entry in [1], in series [2] and in series [4] was “inactive” each time. Moreover, the inhibition in series [3] came out at 18.2%.

As for `O=C(N/N=C/c1ccc(-c2ccc([N+](=O)[O-])cc2)o1)Nc1cccc(Br)c1`, the inhibition in series [5] was 26.7%; in [6], 67.1%; in series [7], “Dose-dependent effect”; in series [8], 67.1%.

As to `Cc1cccc(NC(=O)N/N=C/c2ccc(-c3ccc([N+](=O)[O-])cc3)o2)c1`, the inhibition in series [5] was 10.7%; in series [6], 34.6%; in series [7], “Dose-dependent effect”; in series [8], 15.2%.

Take `O=C(N/N=C/c1ccc(-c2ccc([N+](=O)[O-])cc2)o1)c1cnc[nH]1`: the Activity is listed as 35.7% in [9] and “Non-Toxic” in [11]. The inhibition was 31.5% in series [5]; 24.8% in series [3]; 93.7% in [6]; “Dose-dependent effect” in series [7]; 77.2% in [8]. The Time in series [10] turned out to be 29.89 s; in series [12], 16.23 s; in series [13], 25.12 s. Besides, in series [14], the solubility kinetic is 580 µM (≈ 189 µg/mL).

For the compound `CN(/N=C/c1ccc(-c2ccc([N+](=O)[O-])cc2)o1)C(=O)n1ccnc1`, the inhibition in series [5] is 23%; in series [6], 74.9%; in [7] it was “Dose-dependent effect”; in [8], 53.5%.

Consider `Cc1ccc(NC(=O)N/N=C/c2ccc(-c3ccc([N+](=O)[O-])cc3)o2)cc1`, for which the inhibition in [6] is 29.5%; in [7], “Dose-dependent effect”; in [8], 10.8%.

As for `COc1ccccc1NC(=O)N/N=C/c1ccc(-c2ccc([N+](=O)[O-])cc2)o1`, the inhibition was 30.6% in series [6] and “Dose-dependent effect” in series [7].

As to `O=C(N/N=C/c1ccc(-c2ccc([N+](=O)[O-])cc2)o1)Nc1ccc(Br)cc1`, the inhibition in series [5] was 13.2%; in series [6], 52.9%; in series [7], “Dose-dependent effect”; in series [8], 31.3%.

As for `O=C(NCc1ccc(Cl)cc1Cl)N/N=C/c1ccc(-c2ccc([N+](=O)[O-])cc2)o1`, the inhibition in series [3] is 8.9%; in series [6] it was 16.2%; in series [7], “Dose-dependent effect”.

As to `O=C(NCc1ccc(F)cc1)N/N=C/c1ccc(-c2ccc([N+](=O)[O-])cc2)o1`, the inhibition in [5] was 23.6%; in series [6], 76.1%; in series [7], “Dose-dependent effect”; in series [8] it was 35.1%.

For `O=C(NCc1ccccc1)N/N=C/c1ccc(-c2ccc([N+](=O)[O-])cc2)o1`, the inhibition in [6] was 48.6%; in [7], “Dose-dependent effect”; in series [8] it was 23.1%.

For the compound `O=C(NCc1ccc(Cl)c(Cl)c1)N/N=C/c1ccc(-c2ccc([N+](=O)[O-])cc2)o1`, the inhibition in [6] was 37.2%; in series [7] it was “Dose-dependent effect”; in [8], 25.3%.

In the case of `O=C(NCc1ccccc1F)N/N=C/c1ccc(-c2ccc([N+](=O)[O-])cc2)o1`, the inhibition is 44.6% in series [6], “Dose-dependent effect” in series [7] and 26.1% in [8].

As for `O=C(N/N=C/c1ccc(-c2ccc([N+](=O)[O-])cc2)o1)Nc1ccccc1Br`, the inhibition is 20.1% in [5], 67.1% in series [6], “Dose-dependent effect” in series [7] and 38.5% in series [8].

`O=C(N/N=C/c1ccc(-c2ccc([N+](=O)[O-])cc2)o1)Nc1ccccc1C(F)(F)F`: the inhibition in series [5] was 12.6%; in series [6], 55.5%; in series [7] it was “Dose-dependent effect”; in series [8] it was 30.1%.

Take `O=C(NCc1cccc(Cl)c1Cl)N/N=C/c1ccc(-c2ccc([N+](=O)[O-])cc2)o1`: the inhibition in series [6] was 30.6%; in [7], “Dose-dependent effect”.

Regarding `Cc1ccc(CNC(=O)N/N=C/c2ccc(-c3ccc([N+](=O)[O-])cc3)o2)cc1`, the results for the inhibition in [6] and in [7] were 35.4% and “Dose-dependent effect”, respectively.

For `O=C(N/N=C/c1ccc(-c2ccc([N+](=O)[O-])cc2)o1)Nc1ccccc1OC(F)(F)F`, the figures for the inhibition in series [6], in [7] and in series [8] were 57.1%, “Dose-dependent effect” and 20.4%, respectively.

Turning to `O=C(N/N=C/c1ccc(-c2ccc([N+](=O)[O-])cc2)o1)Nc1ccc([N+](=O)[O-])cc1`, the inhibition in series [6] is 32%; in [7], “Dose-dependent effect”; in [8], 14.1%.

For the compound `O=C(NCc1ccc(Cl)cc1)N/N=C/c1ccc(-c2ccc([N+](=O)[O-])cc2)o1`, the inhibition in series [5] is 27.1%; in series [6] it was 70.4%; in series [7], “Dose-dependent effect”; in series [8], 48.6%.

On to `O=C(NCc1cccc(F)c1)N/N=C/c1ccc(-c2ccc([N+](=O)[O-])cc2)o1`, for which the inhibition in series [3] is 33.6%; in series [6], 72.1%; in series [7], “Dose-dependent effect”; in series [8] it was 25.8%.

As for `O=C1CN(/N=C/c2ccc(-c3ccc([N+](=O)[O-])cc3)o2)C(O)=N1` [DANTROLENE], the solubility kinetic in series [14] was 560 µM (≈ 176 µg/mL).

For the compound `O=C(N/N=C/c1ccc(-c2ccc([N+](=O)[O-])cc2)o1)Nc1ccccc1`, the inhibition in [5] was 15.9%; in series [3], 19.3%; in series [6] it was 93.9%; in [7] it was “Dose-dependent effect”; in [8], 35.8%. For the same compound, the solubility kinetic in [14] is 60 µM (≈ 21 µg/mL).

For `O=C(N/N=C/c1ccc(-c2ccc([N+](=O)[O-])cc2)o1)Nc1ccccc1Cl`, the inhibition in [6] is 50.1%; in [7], “Dose-dependent effect”; in series [8], 25.1%.

In the case of `O=C(N/N=C/c1ccc(-c2ccc([N+](=O)[O-])cc2)o1)n1ccnc1`, the inhibition is 26.1% in series [5], 68.2% in [6], “Dose-dependent effect” in series [7] and 48.4% in series [8].

As to `O=C1CN(/N=C/c2ccc(-c3ccc([N+](=O)[O-])cc3)o2)C(=O)N1`, the inhibition in series [5] was 30.8%; in series [3] it was 0.1%; in series [6] it was 94.2%; in series [7], “Dose-dependent effect”; in series [8] it was 73.1%.

As to `O=C(NCc1ccc(C(F)(F)F)cc1)N/N=C/c1ccc(-c2ccc([N+](=O)[O-])cc2)o1`, the inhibition in series [5] was 19.7%; in [6], 53.1%; in [7], “Dose-dependent effect”; in series [8] it was 27.9%.

Consider `CN(/N=C/c1ccc(-c2ccc([N+](=O)[O-])cc2)o1)C(=O)c1cncn1C`, for which the inhibition in series [5] is 24.5%; in [3], 14.3%; in series [6], 82.5%; in series [7] it was “Dose-dependent effect”; in [8] it was 70.5%. Besides, the solubility kinetic in series [14] came out at 480 µM (≈ 170 µg/mL).
